Experimental data of several laboratories.
Protocols differ between the studies behind these lines.
Technique: competition with immobilised ligand
RPS6KA3 C-terminal kinase domain: Ribosomal protein S6 kinase alpha-3, C-terminal kinase domain (RPS6KA3, Homo sapiens, UniProt P51812)
RPS6KA3 N-terminal kinase domain: Ribosomal protein S6 kinase alpha-3, N-terminal kinase domain (RPS6KA3, Homo sapiens, UniProt P51812)

Compound	target	assay	setting	remaining binding
Cc1c(NC(=O)c2cc(C(N)=O)nc3cc(F)ccc23)c(C(F)(F)F)nn1Cc1ccc(C(C)(C)C)cc1	RPS6KA3 C-terminal kinase domain	cell-free assay	1 µM	100%
COc1cnc(Nc2cccc(S(N)(=O)=O)c2)nc1N1CCN(c2ccccc2)CC1	RPS6KA3 N-terminal kinase domain	binding	1 µM	89%
Cc1cnn2ncc(-c3ccnc(N(C)C)n3)c2c1	RPS6KA3 C-terminal kinase domain	binding	1 µM	100%
C[C@@H](c1ccc(-n2cnc3c(N)ncnc32)cc1)N1CCc2nn(C)c(Cc3ccccc3)c2C1=O	RPS6KA3 C-terminal kinase domain	binding	0.1 µM	94%
C=CC(=O)N1CCC(C(=O)NCC(=O)N2CCN(c3nc(-c4cnc(N)nc4C(F)F)nc(N4CCOCC4)n3)CC2)CC1	RPS6KA3 C-terminal kinase domain	binding	1 µM	63%
O=C1NC(c2ccccn2)Sc2ccccc21 (stereo not shown)	RPS6KA3 N-terminal kinase domain	cell-free assay	1 µM	72%
O=C(NCCCN1CCOCC1)c1ccc(Nc2ncc(Cl)c(-c3ccc(Cl)s3)n2)cc1	RPS6KA3 C-terminal kinase domain	binding	1 µM	100%
c1cncc(-c2cccc(Nc3nccc(NC4CCCCC4)n3)c2)c1	RPS6KA3 C-terminal kinase domain	binding	10 µM	79%
CN(C)c1nccc(-c2cnn3ncccc23)n1	RPS6KA3 N-terminal kinase domain	binding	1 µM	82%
O=C(NCCCN1CCOCC1)c1ccc(Nc2nccc(-c3cc4ccccc4s3)n2)cc1	RPS6KA3 C-terminal kinase domain	binding	1 µM	73%
C[C@H](c1ccnc(Nc2nc3ccc(-c4cc(N(C)C)ncn4)cc3[nH]2)c1)N1CCN(C(=O)CC(F)(F)F)CC1	RPS6KA3 C-terminal kinase domain	cell-free assay	0.1 µM	100%
COc1ncc2cc3ccccc3nc2c1C#N	RPS6KA3 N-terminal kinase domain	cell-free assay	5 µM	89%
Cc1cnc(Nc2ccc(C(=O)N3CCC(N4CCCC4)CC3)cc2)nc1-c1cc2ccccc2s1	RPS6KA3 N-terminal kinase domain	binding	1 µM	22%
Nc1ncc2c(n1)-c1c([nH]c3ccc(C#CC4CC4)cc13)CCCC2	RPS6KA3 C-terminal kinase domain	binding	1 µM	100%
O=S(=O)(NC1CCC(c2cc(F)ccc2F)(S(=O)(=O)c2ccc(Cl)cc2)CC1)C(F)(F)F (stereo not shown)	RPS6KA3 C-terminal kinase domain	cell-free assay	1 µM	83%
O=C(Nc1c[nH]nc1C(=O)NC1CCNCC1)c1cc(F)cc(F)c1	RPS6KA3 C-terminal kinase domain	binding	1 µM	100%
CN(C)c1nccc(-c2cnc3ncccn23)n1	RPS6KA3 C-terminal kinase domain	binding	1 µM	78%

Compound	target	assay	setting	remaining binding
c1ccc(N2CCN(Cc3nc4ccccc4[nH]3)CC2)nc1	RPS6KA3 C-terminal kinase domain	binding	1 µM	100%
N[C@H]1CCN(c2nccc(-c3cnn4ncccc34)n2)C1	RPS6KA3 N-terminal kinase domain	binding	1 µM	89%
O=C(NCC1CCOCC1)c1n[nH]cc1NC(=O)c1c(F)cccc1F	RPS6KA3 N-terminal kinase domain	binding	1 µM	78%
CCN1CCN(Cc2ccc(C(=O)Nc3ccc(C)c(Oc4ccc5c(c4)CC(=O)N5)c3)cc2C(F)(F)F)CC1	RPS6KA3 N-terminal kinase domain	binding	1 µM	100%
COc1cnc(Nc2cccc(S(N)(=O)=O)c2)nc1N1CCN(c2ccccc2)C(=O)C1	RPS6KA3 C-terminal kinase domain	binding	1 µM	97%
COc1ccnn2ncc(-c3ccnc(N(C)C)n3)c12	RPS6KA3 N-terminal kinase domain	binding	1 µM	85%
O=C(O)[C@H]1[C@H](Cn2nnc3ccccc3c2=O)CC[C@@H]1C(=O)c1ccc(OCCC2CCOCC2)cc1	RPS6KA3 N-terminal kinase domain	cell-free assay	1 µM	81%
C[C@H]1CCN(c2nccc(-c3cnn4ncccc34)n2)C1	RPS6KA3 C-terminal kinase domain	binding	1 µM	93%
O=C(c1ccc(Nc2ncc(Cl)c(-c3cc4ccccc4s3)n2)cc1)N1CCC(N2CCCC2)CC1	RPS6KA3 C-terminal kinase domain	binding	1 µM	77%
c1cnn2ncc(-c3ccnc(N4CCC45COC5)n3)c2c1	RPS6KA3 N-terminal kinase domain	binding	1 µM	61%
FC(F)(F)Oc1cccc(-c2cnc3ccc(-c4ccncc4)nn23)c1	RPS6KA3 N-terminal kinase domain	binding	5 µM	57%
O=C(c1ccc(Nc2ncc(Cl)c(-c3ccc(Cl)s3)n2)cc1)N1CCC(N2CCCC2)CC1	RPS6KA3 N-terminal kinase domain	binding	1 µM	30%
N#Cc1ccccc1CSc1nnc2c(n1)[nH]c1ccccc12	RPS6KA3 N-terminal kinase domain	binding	10 µM	80%
CN(c1ccnc(CNc2nc(Nc3ccc4c(c3)CC(=O)N4)ncc2C(F)(F)F)n1)S(C)(=O)=O	RPS6KA3 N-terminal kinase domain	cell-free assay	1 µM	25%
CNC(=O)[C@@H]1CC[C@@H](n2c(-c3ccc4cnccc4c3)nc3ccc(C(=O)NCc4cccc(C(N)=O)c4)cc32)C1	RPS6KA3 C-terminal kinase domain	binding	1 µM	100%
CCCOc1ccc([C@H]2[C@H](C(=O)O)[C@@H](c3ccc4c(c3)OCO4)CN2CC(=O)Nc2c(CC)cccc2CC)cc1	RPS6KA3 N-terminal kinase domain	cell-free assay	1 µM	72%
O=C(c1ccc(Nc2nccc(-c3cc4ccccc4s3)n2)cc1)N1CCC(N2CCCC2)CC1	RPS6KA3 C-terminal kinase domain	binding	1 µM	66%
